# Neddyl block = inhibitors of human cullin neddylation; inhibition, % at 25 µM; 360,000 tested, 0.58% active; TR-FRET cullin neddylation, biochemical; P61081+Q13564; in the data active = inhibition above about 36%
# Cardio protect = protects H9c2 cardiomyocytes from peroxide injury; protection from H2O2 cell death, % at 20 µM; 360,000 tested, 0.63% active; H2O2 injury protection, ATPLite, 2 h;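 active = compounds giving at least 50% protection of heart cells from peroxide-induced death in the single-dose screen, raw or plate-pattern-corrected value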;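 also: 0% = DMSO wells with peroxide and 100% = DMSO wells without peroxide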
# ASAP1 inh = ASAP1 ArfGAP inhibition; Q9ULH1; ASAP1-stimulated ARF1 GTP hydrolysis, GDP FP detection; inhibition, % at 16.5 µM; 360,000 tested, 0.19% active; in the data active = inhibition above about 25%;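 also: 0% = vehicle with enzyme and substrate and 100% = no enzyme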
# Target sequence (Q9ULH1 325-724 limits assumed): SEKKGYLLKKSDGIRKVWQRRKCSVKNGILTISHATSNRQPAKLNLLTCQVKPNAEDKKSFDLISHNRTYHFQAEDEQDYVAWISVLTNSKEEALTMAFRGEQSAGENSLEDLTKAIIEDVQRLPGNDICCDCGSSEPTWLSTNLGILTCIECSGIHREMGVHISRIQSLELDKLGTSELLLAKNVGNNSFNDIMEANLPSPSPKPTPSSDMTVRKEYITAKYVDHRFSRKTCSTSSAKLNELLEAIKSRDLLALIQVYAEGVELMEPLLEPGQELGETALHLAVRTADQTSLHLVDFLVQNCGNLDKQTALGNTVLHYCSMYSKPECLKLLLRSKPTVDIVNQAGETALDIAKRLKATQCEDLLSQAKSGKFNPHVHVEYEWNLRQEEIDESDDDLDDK
# ARFGAP1 inh = rat ARFGAP1 inhibition. Q62848. Arfgap1-stimulated ARF1 GTP hydrolysis, GDP FP detection. inhibition, % at 16.5 µM. 360,000 tested, 0.26% active. AID 651572;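 active = inhibition above a per-plate limit, mean inhibition of low control wells plus 3 SD, cut at about 25% in these data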;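 also: 0% = DMSO wells with enzyme and 100% = wells lacking Arfgap1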
# Target sequence (Q62848 1-136 limits assumed): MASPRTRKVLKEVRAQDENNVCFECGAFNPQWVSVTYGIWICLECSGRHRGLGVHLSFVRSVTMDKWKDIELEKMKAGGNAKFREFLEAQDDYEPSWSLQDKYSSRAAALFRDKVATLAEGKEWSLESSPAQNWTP
#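 Assay system: purified rat His6-Arfgap1 residues 1-136 (GAP domain); Reagent: human Δ17 ARF1 bound to GTP; Dosing: 16.5 µM single point, 1.26% DMSO; Times: GTP hydrolysis reaction 2 h at 25 °C; Signal: FP, GDP Alexa 633 tracer displaced from anti-GDP antibody, 620/688 nm; Measure: % inhibition from polarization.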
# The depositor's hits bear a star; · = not tested or not shown. Rows were chosen to be rich in hits. Some 1.6% of all compounds tested hit in one or more screens of this group.
SMILES,Neddyl block,Cardio protect,ASAP1 inh,ARFGAP1 inh
O=C(N[C@H](Cc1ccccc1)C(=O)N(CCC1=CCCCC1)CC1CC1)[C@H]1O[C@@H](n2ccc(=O)[nH]c2=O)[C@H](O)[C@@H]1O,·,·,-15,-14
CCOC(=O)c1c(Nc2ccc(OC)cc2)n[nH]c1C,·,·,5,-5
Cc1ccc(NC(=O)CCC2CC(C)(C)OC2=O)cc1 (stereo not drawn),0,-2,-15,-8
CC(C)n1c(O)c(N=Nc2ccc(Cl)nn2)c2ccccc21,-34,65*,-4,2
Cc1ccc(C)c(S(=O)(=O)N(C(=O)c2ccncc2)c2ccc(OC(=O)c3ccncc3)cc2)c1,-6,53*,7,10
Cc1cc(C)c(S(=O)(=O)N2C[C@H]3CON(C)[C@H]3C[C@H]2c2ccc(-n3ccnc3)cc2)c(C)c1,·,·,6,8
CCCCCCCCN1C(=O)[C@@H](CC(=O)N2CCCC2)C[C@@]2(C(=O)OC)C1=C[C@H](C1CCCC1)O[C@@H]2C,·,·,0,-9
CCCc1ccc(O)c(N=Cc2cc(Br)cc(OCC)c2O)c1,1,71*,1,-4
COc1ccccc1CNc1nc(NCCN2CCNC2=O)c2sccc2n1,-7,4,-7,4
COc1ccc(NC(=O)N(C)[C@H]2C[C@H]3c4[nH]c5c(-c6ccccc6)cccc5c4CCN3C(=O)[C@H]2[C@H](C)O)cc1,·,·,4,5
CC(=O)Nc1ccc(NS(=O)(=O)c2cc(-c3n[nH]c(=O)c4ccccc34)ccc2C)cc1,-7,56*,-3,4
CCC(=O)N1N=C(c2cccs2)CC1c1ccc(C)cc1 (stereo not drawn),52*,-1,-21,-16
COC(=O)[C@]12C[C@H](CC(=O)N3CCN(C(=O)c4ccco4)CC3)C(=O)N(Cc3ccc4c(c3)OCO4)C1=C[C@H](C(C)(C)C)O[C@@H]2C,·,·,-14,10
O=C(NN1C(=O)/C(=C/c2ccc(O)c(O)c2)SC1=S)c1ccccc1,-55,65*,-1,1
COCCCN1C(=O)C(CC(=O)NCCCCc2ccccc2)CC(C(=O)N(C(C)C)C(C)C)=C1C (stereo not drawn),-2,0,7,4
COc1ccc2nc3c(cc2c1)c(NC(=O)C1CCCO1)nn3CC(C)C (stereo not drawn),·,98*,1,6
COc1cc(Nc2nc3ccccc3n3nnnc23)cc(OC)c1OC,·,68*,1,6
O=C(O)c1ccc2nc(-c3ccccc3)c(-c3ccccc3)nc2c1,22,1,8,0
C=CCNc1cccc2c1S(=O)(=O)N[C@H](Cc1ccccc1)CO2,·,·,-1,9
COc1ccc(C2C3=C(CC(C)(C)CC3=O)Nc3c2c(=O)[nH]c(=O)n3Cc2ccccc2)cc1OC (stereo not drawn),44*,2,14,-8
COc1ccccc1NC(=O)CSc1ccc2nnc(-c3ccc(C)cc3)n2n1,-21,69*,2,-5
CCOC(=O)N1CCC(N2C(=O)c3ccccc3C2Nc2cc(OC)c(OC)c(OC)c2)CC1 (stereo not drawn),5,117*,-2,3
Cc1nc2ccccc2c(=O)n1/N=C/c1c(O)ccc2ccccc12,-1,74*,13,1
C[C@@H]1CN([C@@H](C)CO)C(=O)CCCn2nncc2CO[C@H]1CN(C)Cc1ccc(O)cc1,·,·,-3,2
Cc1csc(NC(=O)c2cc(=O)[nH]c3ccc(S(=O)(=O)N4CCOCC4)cc23)n1,57*,4,4,3
SMILES,Neddyl block,Cardio protect,ASAP1 inh,ARFGAP1 inh
CCc1nc2ccc(C(=O)NCc3cccs3)cn2c1N(C)Cc1nccs1,-1,48*,-5,2
Cc1cc(NC(=O)COC(=O)c2nccnc2N)n(-c2ccccc2)n1,68*,0,-12,-4
COc1ccc2c(c1)[C@@]1(OCCC=C[C@H]1C)C(=O)N2Cc1ccc(Br)cc1,·,·,0,10
COCCCNc1nc2cc(OC)c(OC)cc2c2nc(-c3ccccc3)nn12,-24,56*,11,1
O=C(NCC1CCN(C(=O)C(=O)c2cc3ccccc3o2)CC1)c1cccnc1,·,·,10,3
COc1ccc(N(C(=O)c2cccnc2)S(=O)(=O)c2cccs2)cc1,-1,54*,-2,2
C[C@H]1COc2cc(NCCO)ccc2S(=O)(=O)N1,·,·,7,-1
COc1ccc(/C=C2\CCCC3C2=NN(C(=O)CSc2n[nH]c(N)n2)C3c2ccc(OC)cc2)cc1 (stereo not drawn),46*,-4,6,13
CCCc1cc(NCCCCO)n2c(nc3ccccc32)c1C#N,·,11,-4,-4
Cc1ccc(S(=O)(=O)N2CCCc3nc(-c4ccc(F)cc4)ccc32)cc1,·,·,-2,-2
Cc1ccc2[nH]c3ccccc3c(=O)c2c1,·,-10,-5,-2
CC1CCCN(c2cccc3c2S(=O)(=O)N(Cc2cccc(Cl)c2)[C@@H](C)[C@H](c2ccccc2)O3)C1 (stereo partly drawn),·,·,10,-4
Nc1nc2ccc(Cl)cc2cc1C(=O)NCCCN1CCOCC1,·,·,9,-5
O=c1[nH]nc(-c2ccc(NCCO)c([N+](=O)[O-])c2)c2ccccc12,-71,68*,-4,-5
COC(=O)C1=C(C)N(C)C(=NCc2ccccc2C(F)(F)F)NC1CCc1ccccc1 (stereo not drawn),·,·,-10,1
Cc1ccc(C(=O)Nc2ccnc(-c3cccnc3)n2)cc1,-7,20,-8,-2
O=C(NN=Cc1ccc(O)cc1)c1ccccc1NS(=O)(=O)c1cccs1,9,27,-4,0
CC(=O)Oc1c(-c2ccc(Br)o2)oc2ccccc2c1=O,·,58*,0,-2
Cc1cc2c(c(=O)o1)[C@@]1(C(=O)N(c3ccccc3)c3ccccc31)C1=C(CCCC1=O)O2,·,·,-7,1
CCOc1ccc(Br)cc1/C=N/O,0,2,6,-6
COc1ccccc1C(=O)COC(=O)Cc1n[nH]c(=O)c2ccccc12,21,20,5,-9
O=NNc1nc2ccccc2n1Cc1ccccc1,-14,72*,7,-2
CSc1cnc2c(=O)n(C)c(=O)[nH]c2n1,48*,13,8,0
Cc1cccc(NC(=O)CCC(=O)N/N=C/c2cc([N+](=O)[O-])ccc2O)c1,-36,58*,-2,12
COc1cc(/C=C(\C#N)C(=O)Nc2ccccc2F)ccc1OCCN1CCOCC1,-5,67*,1,-1
SMILES,Neddyl block,Cardio protect,ASAP1 inh,ARFGAP1 inh
OC[C@@H]1CN(Cc2ccco2)C[C@H](n2cnc3c(N4CCN(c5ccccc5)CC4)ncnc32)O1,14,-1,13,-3
O=c1[nH]nc(CNc2ccc(OC(F)(F)F)cc2)c2ccccc12,-14,38,8,9
Nc1[nH]c(C(=O)c2ccccc2)c(-c2ccccc2C(F)(F)F)c1C(=O)c1c[nH]c2ccccc12,·,·,-7,3
CS(=O)(=O)c1ccc2nc(NC(=O)c3ccc(NS(=O)(=O)c4ccc(F)c(F)c4)cc3)sc2c1,29,-3,9,3
Cc1ccccc1Nc1nc(N)nc(-c2oc3ccccc3c2C)n1,24,2,-2,12
CN(C)CCOc1ccc2c(c1)C(=O)C(=Cc1ncc([N+](=O)[O-])n1C)C2,-38,-10,20,0
O=C(N/N=C/c1c(O)ccc2ccccc12)C(=O)N1CCCC1,24,52*,1,-5
C/C(=N\NC(=O)c1nnn(-c2nonc2N)c1CSc1ccc(C)cc1)c1cccnc1,-5,55*,5,-12

# From PubChem BioAssay
